1 molecule from ChEMBL document CHEMBL1122008, “Lipophilic 5'-(alkyl phosphate) esters of 1-beta-D-arabinofuranosylcytosine and its N4-acyl and 2,2'-anhydro-3'-O-acyl derivatives as potential prodrugs” (1982) can be followed below.

Common to all, as to format: functional
The test system of assay [1] is Mus musculus. Description: Antitumor activity against L1210 leukemia in mice (Average 7-day weight change) at the dose of 100 mg/kg. The essentials: (§1)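 Male B6D2F1J mice, groups of five to nine, inoculated ip with 10^5 L1210 cells on day 0. Drug treatment started day 1 on qd×5 or q4d(2,6) schedule. Vehicles: ara-C in sterile water; the n-butyl phosphate ester in 0.05 M pH 7.4 potassium phosphate buffer; others as suspensions in 0.4% Tween 80/0.5% low-density CMC/0.9% benzyl alcohol/0.9% saline. Mice weighed days 1 and 7; 7-day weight change given as g/mouse and %.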

Assay [2] relates to Mus musculus. Description: Antitumor activity against L1210/ara-C leukemia in mice (Average 7-day weight change (%)) at the dose of 200 mg/kg. In outline: (§2)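 Male B6D2F1J mice (5–9 per group) were given 10^5 L1210/ara-C cells i.p. on day 0, with treatment from day 1 on qd×5 or q4d(2,6). Vehicles were sterile water, pH 7.4 0.05 M phosphate buffer, or a Tween 80/CMC/benzyl alcohol saline suspension. Weights were taken on days 1 and 7; change is expressed in g/mouse and as a percentage.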

Assay [3] has as its system Mus musculus. Description: Antitumor activity against L1210/ara-C leukemia in mice (Average 7-day weight change (%)) at the dose of 100 mg/kg. In outline:
as §2

Assay [4] concerns Mus musculus. Description: Antitumor activity against L1210 leukemia in mice (Average 7-day weight change) at the dose of 250 mg/kg. In outline:
as §1

The subject of assay [5] is Mus musculus. The experiment in a line: Antitumor activity against L1210 leukemia in mice (Average weight per mouse on day 1.) at the dose of 1000 mg/kg. In outline:
(§3)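 Male B6D2F1J mice (5–9 per group) received 10^5 L1210 cells i.p. on day 0 and drug from day 1, given qd×5 or q4d(2,6). Vehicles were sterile water, 0.05 M potassium phosphate pH 7.4, or 0.4% Tween 80/0.5% CMC/0.9% benzyl alcohol/0.9% saline. Read-out is average body weight per mouse (g) on day 1.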

For assay [6], the system named is Mus musculus. Description: Antitumor activity against L1210/ara-C leukemia in mice (Percent increase in life span.) at the dose of 200 mg/kg. The essentials: (§4)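 Same protocol as the L1210 assay, but with 10^5 kinase-deficient L1210/ara-C cells inoculated ip into male B6D2F1J mice (groups of 5–9) on day 0. Treatment begins day 1, qd×5 or q4d(2,6). %ILS = (T/C − 1)×100 using median survival times of treated and control groups. Body weight recorded days 1 and 7.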

The test system of assay [7] is Mus musculus. Description: Antitumor activity against L1210/ara-C leukemia in mice (Percent increase in life span.) at the dose of 100 mg/kg. In outline: as §4
Assay [8] deals with Mus musculus. The experiment in a line: Antitumor activity against L1210 leukemia in mice (Average 7-day weight change) at the dose of 1000 mg/kg. The essentials:
as §1

Assay [9] concerns Mus musculus. Description: Antitumor activity against L1210 leukemia in mice (Average weight per mouse on day 1.) at the dose of 500 mg/kg. The essentials:
as §3

For assay [10], the system named is Mus musculus. The experiment in a line: Antitumor activity against L1210 leukemia in mice (Average 7-day weight change (%)) at the dose of 500 mg/kg. The essentials:
as §1

Assay [11] concerns Mus musculus. Description: Antitumor activity against L1210 leukemia in mice (Average 7-day weight change) at the dose of 500 mg/kg. In outline:
as §1

Assay [12] relates to Mus musculus. Description: Antitumor activity against L1210/ara-C leukemia in mice (Average 7-day weight change) at the dose of 500 mg/kg. In outline:
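Male B6D2F1J mice, groups of 5–9, inoculated ip with 10^5 L1210/ara-C cells on day 0. Dosing began day 1 on a qd×5 or q4d(2,6) schedule. Ara-C was given in sterile water, the n-butyl phosphate ester in 0.05 M pH 7.4 potassium phosphate buffer, and others as suspensions in 0.4% Tween 80/0.5% CMC/0.9% benzyl alcohol/0.9% saline. Mice were weighed on days 1 and 7; 7-day change given in g and %.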

Assay [13] has as its system Mus musculus. The experiment in a line: Antitumor activity against L1210/ara-C leukemia in mice (Average 7-day weight change (%)) at the dose of 1000 mg/kg. The essentials:
as §2

Consider `Nc1ccn([C@@H]2O[C@H](CO)[C@@H](O)[C@@H]2O)c(=O)n1` [CYTARABINE], for which the Weight change in the assay with Mus musculus [1] was -1 g mouse-1; in the assay with Mus musculus [2], -14%; in the assay with Mus musculus [3] it was -4%; in the assay on Mus musculus [4], 1.4 g mouse-1; in the assay with Mus musculus [8] it was 0.8 g mouse-1; in the assay with Mus musculus [10], 2%. The Weight change with Mus musculus [11] is recorded as 0.4 g mouse-1; with Mus musculus [12] it was 3.8 g mouse-1; in the assay with Mus musculus [13], 11%. The Average weight in the assay with Mus musculus [5] turned out to be 24 g mouse-1; with Mus musculus [9], 22.6 g mouse-1. Further, in the assay with Mus musculus [6], the ILS at 200 mg/kg was -13%. Further, in the assay on Mus musculus [7], the ILS at 100 mg/kg was -13%.
